Experimental data taken from ChEMBL document CHEMBL3351575, “Halogenated diarylacetylenes repress c-myc expression in cancer cells” (Bioorg Med Chem Lett, 2014).
Activity calls are given as the source filed them. No cut-off for these calls is given here.

Tests used:
Type in all cases: functional, cell-based
LS174T [1] = experiment: Inhibition of c-myc expression in human LS 174T cells at 1 uM after 36 hrs by Western blotting analysis
Summary of the method: (§1)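 LS174T colon cancer cells exposed to each diarylacetylene at 1 μM for 36 h, alongside a DMSO vehicle control and a reference compound; cell lysates then probed by western blot, with β-tubulin as the loading control.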

[2] = Antiproliferative activity against human LS 174T cells after 4 days by Vi-Cell cell viability analyzer; settings: LS174T, 96 h
LS174T [3] = experiment: Induction of p21([…]/Cip1) expression in human LS 174T cells at 1 uM after 36 hrs by Western blotting analysis; summary of the method: as §1

| Compound | inhibition (LS174T [1]) | IC50 [2] [nM] | Activity (LS174T [3]) |
| --- | --- | --- | --- |
| CN(C)c1ccc(C#Cc2ccc(F)cc2)cc1 | Active | > 3000 | Active |
| CN(C)c1ccc(C#Cc2cccc(F)c2F)cc1 |  | 119 |  |
| CN(C)c1ccc(C#Cc2ccc(F)cc2F)cc1 |  | 56 |  |
| CN(C)c1ccc(C#Cc2cc(F)ccc2F)cc1 |  | 55 |  |
| CN(C)c1ccc(/C=C/c2c(F)cccc2F)cc1 | Active | 59 | Active |
| CN(C)c1ccc(C#Cc2ccccc2)cc1 | Active | > 3000 | Active |
| CN(C)c1ccc(C#Cc2c(F)cccc2F)cc1 | Active | 23 | Active |
| CN(C)c1ccc(C#Cc2ccccc2Cl)cc1 | Active | 31 | Active |
| CN(C)c1ccc(C#Cc2cc(F)cc(F)c2)cc1 |  | > 3000 |  |
| Nc1ccc(C#Cc2c(F)cccc2F)cc1 |  | 55 |  |
| CN(C)c1ccc(C#Cc2ccc(F)c(F)c2)cc1 | Active | > 3000 | Active |
| CN(C)c1ccc(C#Cc2c(F)cccc2Cl)cc1 | Active | 19 | Active |
| CN(C)c1ccc(C#Cc2cccc(F)c2)cc1 | Active | > 3000 | Active |
| CN(C)c1ccc(C#Cc2ccccc2F)cc1 | Active | 39 | Active |
| CNc1ccc(C#Cc2c(F)cccc2F)cc1 | Active | 23 | Active |
| CN(C)c1ccc(C#Cc2c(Cl)cccc2Cl)cc1 | Active | 52 | Active |
